Legend:
[1] = molecular target: Kappa-type opioid receptor (Cavia porcellus, UniProt P41144); test: Binding affinity towards Opioid receptor kappa 1 from guinea pig brain using [3H]U-69593 as radioligand
Summary of the method: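 Uses 1 nM [3H]U69,593 with guinea pig brain membrane protein (500 µg), 12 concentrations, 50 mM Tris-HCl pH 7.5, 60 min at 25 °C. Nonspecific binding with 10 µM naloxone. Filters pre-soaked in 0.1% polyethylenimine; bound label counted.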

[2] = molecular target: Kappa-type opioid receptor (Cavia porcellus) (UniProt P41144); test: Ratio of binding affinity of Opioid receptor kappa 1 to Opioid receptor mu 1 to Opioid receptor delta 1; kappa:mu:delta = 45:12:1
Chain of Kappa-type opioid receptor (Cavia porcellus) (P41144 whole entry): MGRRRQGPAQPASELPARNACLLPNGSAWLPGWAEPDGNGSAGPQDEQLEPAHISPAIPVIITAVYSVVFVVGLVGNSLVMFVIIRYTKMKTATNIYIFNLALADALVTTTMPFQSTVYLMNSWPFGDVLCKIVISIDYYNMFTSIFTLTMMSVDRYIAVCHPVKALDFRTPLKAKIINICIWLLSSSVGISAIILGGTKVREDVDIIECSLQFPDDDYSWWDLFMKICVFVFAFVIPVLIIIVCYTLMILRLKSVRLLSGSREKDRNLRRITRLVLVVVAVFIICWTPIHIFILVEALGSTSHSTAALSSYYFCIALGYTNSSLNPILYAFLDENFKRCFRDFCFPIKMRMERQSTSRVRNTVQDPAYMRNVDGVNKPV

Mu-type opioid receptor = Mu-type opioid receptor (Cavia porcellus, UniProt P97266); test: Binding affinity towards Opioid receptor mu 1 from guinea pig brain using [3H]DAMGO as radioligand
Chain of Mu-type opioid receptor (P97266 whole entry): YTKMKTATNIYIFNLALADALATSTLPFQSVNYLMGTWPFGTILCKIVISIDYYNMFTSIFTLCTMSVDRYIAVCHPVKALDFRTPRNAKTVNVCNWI

[3] = molecular target: Kappa-type opioid receptor (Cavia porcellus) (UniProt P41144); test: Ratio of binding affinity of Opioid receptor kappa 1 to Opioid receptor mu 1 to Opioid receptor delta 1; kappa:mu:delta = 4:3:1
[4] = molecular target: Kappa-type opioid receptor (Cavia porcellus) (UniProt P41144); test: Ratio of binding affinity of Opioid receptor kappa 1 to Opioid receptor mu 1 to Opioid receptor delta 1; kappa:mu:delta = 5:3:1
[5] = molecular target: Kappa-type opioid receptor (Cavia porcellus) (UniProt P41144); test: Ratio of binding affinity of Opioid receptor kappa 1 to Opioid receptor mu 1 to Opioid receptor delta 1; kappa:mu:delta = 36:14:1
[6] = molecular target: Kappa-type opioid receptor (Cavia porcellus) (UniProt P41144); test: Ratio of binding affinity of Opioid receptor kappa 1 to Opioid receptor mu 1 to Opioid receptor delta 1; kappa:mu:delta = 13:10:1
[7] = Binding affinity towards Opioid receptor delta 1 from guinea pig brain using [3H]naltrindole as radioligand

Chain of Kappa-type opioid receptor (P41144 whole entry): as the sequence (P41144 whole entry) above

SMILES | Ki [1] | Ratio [2] | Ki (Mu-type opioid receptor) | Ratio [3] | Ratio [4] | Ratio [5] | Ratio [6] | Ki [7]
COc1ccccc1Nc1ccc2c(c1)[C@@]1(C)CCN(CC3CC3)C(C2)[C@@H]1C | 2.2 nM | 45 | 8.5 nM | – | – | – | – | –
C[C@H]1C2Cc3ccc(Nc4ccc(C(C)(C)C)cc4)cc3[C@@]1(C)CCN2CC1CC1 | 14 nM | – | 18 nM | 4 | – | – | – | –
C[C@H]1C2Cc3ccc(Nc4ccc(Cl)c(Cl)c4)cc3[C@@]1(C)CCN2CC1CC1 | 5.7 nM | – | 8.4 nM | – | 5 | – | – | –
C[C@H]1C2Cc3cc4cc[nH]c4cc3[C@@]1(C)CCN2CC1CC1 | 7 nM | – | 18 nM | – | – | 36 | – | –
C[C@H]1C2Cc3ccc(N(C)Cc4ccccc4)cc3[C@@]1(C)CCN2CC1CC1 | – | – | – | – | – | – | 13 | 570 nM
